Measurements taken from ChEMBL document CHEMBL5390247, “Aryl azoles based scaffolds for disrupting tumor microenvironment” (Bioorg Med Chem, 2023).
The source made the active and inactive calls. No cut-off for these calls is given here.

Columns and labels:
[1] = Toxicity against interferon gamma-stimulated human THP-1 monocyte cells co-cultured with human HT-29 cells assessed as reduction in cell viability at 100 uM incubated for 48 hrs by flow cytometry analysis; type: cell-based; details: thp-1, 48 h
Outline: (§1)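 HT-29 cells at 10^5/well seeded and grown 24 h. Medium then replaced with medium containing IFN-γ (10 ng/ml), 5 × 10^5 THP-1 cells/well and compound at 100 µM; DMSO used as control. After 48 h, THP-1 cells collected from supernatant and cancer cells by trypsinisation. Both fixed in 4% paraformaldehyde and counted by flow cytometry relative to control.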

[2] = system: HT-29; assay: Antiproliferative activity against human HT-29 cells assessed as reduction in IL-6 secretion at 100 uM incubated for 48 hrs by ELISA assay; type: functional, cell-based
Outline: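 HT-29 monocultures at 10^5 cells/well treated 48 h with compound at 100 µM in 500 µL growth medium. Media collected and secreted IL-6 measured with a human IL-6 ELISA kit.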

[3] = system: HT-29; assay: Immunomodulatory activity in human HT-29 cells co-cultured with interferon gamma-stimulated THP-1 cells assessed as cell viability at 100 uM incubated for 48 hrs by flow cytometry analysis relative to control; type: functional; details: read-out: Activity; outline: as §1
[4] = system: HT-29; assay: Immunomodulatory activity in human HT-29 cells co-cultured with interferon gamma-stimulated THP-1 cells assessed as inhibition of cell growth at 100 uM incubated for 48 hrs by flow cytometry analysis relative to control; type: functional; outline: as §1
[5] = system: HT-29; assay: Immunomodulatory activity in human HT-29 cells co-cultured with interferon gamma-stimulated THP-1 cells assessed as reduction in number of cells at 100 uM incubated for 48 hrs; type: functional, cell-based; outline: as §1
[6] = system: HT-29; assay: Immunomodulatory activity in human HT-29 cells co-cultured with interferon gamma-stimulated THP-1 cells assessed as induction of morphological changes by measuring cell shrinkage at 100 uM incubated for 48 hrs; type: functional, cell-based
Outline: (§2)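 HT-29 cells co-cultured with IFN-γ-stimulated THP-1 cells and treated 48 h with compounds at 100 µM, with DMSO as control. Cell shrinkage and rounded morphology assessed by microscopy images.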

[7] = system: HT-29; assay: Immunomodulatory activity in human HT-29 cells co-cultured with interferon gamma-stimulated THP-1 cells assessed as relative CD-47 protein expression in membrane at 100 uM incubated for 48 hrs by flow cytometry analysis relative to control; type: functional
[8] = system: HT-29; assay: Immunomodulatory activity in human HT-29 cells co-cultured with interferon gamma-stimulated THP-1 cells assessed as relative PD-L1 protein expression in membrane at 100 uM incubated for 48 hrs by flow cytometry analysis relative to control; type: functional
[9] = system: HT-29; assay: Immunomodulatory activity in human HT-29 cells co-cultured with interferon gamma-stimulated THP-1 cells assessed as IL-6 level at 100 uM incubated for 48 hrs by ELISA analysis (reference value: 192 +/- 16 pg/ml); type: functional
Outline: (§3)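 HT-29 cells co-cultured with IFN-γ (10 ng/ml)-stimulated THP-1 cells and treated 48 h with compound at 100 µM. Culture media collected and IL-6 measured by human IL-6 ELISA, in pg/mL and as % of control. Mean of three experiments.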

[10] = system: HT-29; assay: Immunomodulatory activity in human HT-29 cells co-cultured with interferon gamma-stimulated THP-1 cells assessed as relative IL-6 level at 100 uM incubated for 48 hrs by ELISA analysis relative to control; type: functional; outline: as §3
[11] = system: HMEC-1; assay: Antiangiogenic activity in HMEC-1 cells assessed as inhibition of endothelial microtubes formation at 100 uM incubated for 24 hrs by matrigel based imaging analysis; type: functional, cell-based; details: Homo sapiens
Outline: (§4)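 HMEC-1 cells at 2 × 10^4 cells/well seeded on Matrigel (10 mg/mL, gelled 30 min at 37 °C) in EGM-2MV medium with SingleQuots, allowed to attach 30 min at 37 °C. Compounds then added in medium; after 24 h at 37 °C, microtube formation/destruction evaluated from pictures.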

[12] = system: HMEC-1; assay: Antiangiogenic activity in HMEC-1 cells assessed as inhibition of endothelial microtubes formation at <75 uM incubated for 24 hrs by matrigel based imaging analysis; type: functional, cell-based; details: Homo sapiens; outline: as §4
[13] = system: HEK293; assay: Anti-vasculogenic activity against HEK293 cells assessed as disruption of tube-like structures at 100 uM incubated for 24 hrs by Matrigel based imaging analysis; type: functional, cell-based; details: Homo sapiens
Outline: (§5)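 HEK-293 cells seeded at 5 × 10^4 cells/well on Matrigel (pre-incubated with medium 24 h at 37 °C), grown 24 h at 37 °C until tube-like structures form; compounds then added in medium and incubated a further 24 h at 37 °C. Disruption of preformed tube-like structures assessed by imaging.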

[14] = system: HEK293; assay: Anti-vasculogenic activity against HEK293 cells assessed as disruption of tube-like structures at <75 uM incubated for 24 hrs by Matrigel based imaging analysis; type: functional, cell-based; details: Homo sapiens; outline: as §5
[15] = system: HT-29; assay: Immunomodulatory activity in human HT-29 cells co-cultured with interferon gamma-stimulated THP-1 cells assessed as induction of morphological changes by measuring rounded cell morphology at 100 uM incubated for 48 hrs; type: functional, cell-based; outline: as §2
[16] = system: HT-29; assay: Antiproliferative activity against human HT-29 cells assessed as reduction in cell viability incubated for 48 hrs by MTT assay; type: functional, cell-based; details: HT-29, 48 h
Outline: (§6)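 MTT dye-reduction assay. Cells at 5 × 10^3/well in DMEM with 10% FBS, treated with serial dilutions of compound (DMSO stocks) for 2 days at 37 °C, 5% CO2. MTT added for a further 3 h, formazan dissolved in DMSO, absorbance read at 550 nm. Viability expressed as % of untreated cells; IC50 determined graphically from three independent experiments.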

[17] = system: A549; assay: Antiproliferative activity against human A549 cells assessed as reduction in cell viability incubated for 48 hrs by MTT assay; type: functional, cell-based; details: A549, 48 h; outline: as §6
[18] = system: MCF7; assay: Antiproliferative activity against human MCF7 cells assessed as reduction in cell viability incubated for 48 hrs by MTT assay; type: functional, cell-based; details: MCF7, 48 h; outline: as §6
[19] = Cytotoxicity against HEK293 cells assessed as reduction in cell viability incubated for 48 hrs by MTT assay; type: toxicity, cell-based; details: human; outline: as §6
[20] = system: HT-29; assay: Antiproliferative activity against human HT-29 cells assessed as relative PD-L1 protein expression in membrane at 100 uM incubated for 48 hrs by flow cytometry analysis relative to control; type: functional
[21] = system: HT-29; assay: Antiproliferative activity against human HT-29 cells assessed as relative PD-L1 protein expression in whole cell at 100 uM incubated for 48 hrs by flow cytometry analysis relative to control; type: functional
[22] = system: HT-29; assay: Antiproliferative activity against human HT-29 cells assessed as relative c-Myc protein expression at 100 uM incubated for 48 hrs by flow cytometry analysis relative to control; type: functional
[23] = system: HT-29; assay: Antiproliferative activity against human HT-29 cells assessed as relative VEGFR-2 protein expression in membrane at 100 uM incubated for 48 hrs by flow cytometry analysis relative to control; type: functional
[24] = system: HT-29; assay: Antiproliferative activity against human HT-29 cells assessed as relative VEGFR-2 protein expression in whole cell at 100 uM incubated for 48 hrs by flow cytometry analysis relative to control; type: functional
[25] = system: HT-29; assay: Immunomodulatory activity in human HT-29 cells co-cultured with interferon gamma-stimulated THP-1 cells assessed as inhibition of CD-47 protein expression at 100 uM incubated for 48 hrs by flow cytometry analysis relative to control; type: functional

## Nc1cccc(-c2cn(Cc3ccc(Br)cc3)nn2)c1
[1]
  Activity: Non-Toxic
[2]
  Activity: inactive
[3]
  viability at 100 µM: 8%
[4]
  inhibition at 100 µM: > 90%
[5]
  Activity: Active
[6]
  Activity: Active
[7]
  Activity: 92%
[8]
  Activity: 154%
[9]
  Activity: 183 pg/mL
[10]
  Activity: 95%
[11]
  Activity: Active
[12]
  Activity: inactive
[13]
  Activity: Active
[14]
  Activity: inactive
[15]
  Activity: Active

## O=[N+]([O-])c1cccc(-c2nnn(Cc3ccc(Br)cc3)n2)c1
[1]
  Activity: Non-Toxic
[16]
  IC50: > 100 µM
[17]
  IC50: 39 µM
[18]
  IC50: > 100 µM
[19]
  IC50 at 48 h: > 100 µM
[20]
  Activity: >100%
[21]
  Activity: 93%
[22]
  Activity: 72%
[23]
  Activity: 96%
[24]
  Activity: 71%
[3]
  viability at 100 µM: 52%
[7]
  Activity: 87%
[8]
  Activity: 93%

## Cc1cccc(Cn2nnc(-c3cccc(N)c3)n2)c1
[1]
  Activity: Non-Toxic
[20]
  Activity: >100%
[21]
  Activity: 81%
[22]
  Activity: >100%
[23]
  Activity: >100%
[24]
  Activity: >100%
[3]
  viability at 100 µM: 15%
[4]
  inhibition at 100 µM: > 70%
[7]
  Activity: 69%
[8]
  Activity: 99%
[25]
  inhibition at 100 µM: > 30%

## Cc1ccc(Cn2nnc(-c3cccc(N)c3)n2)cc1
[1]
  Activity: Non-Toxic
[3]
  viability at 100 µM: 28%
[4]
  inhibition at 100 µM: > 70%
[7]
  Activity: 67%
[8]
  Activity: 90%
[25]
  inhibition at 100 µM: > 30%

## O=[N+]([O-])c1cccc(-c2nnn(Cc3ccc(Cl)cc3)n2)c1
[1]
  Activity: Non-Toxic
[16]
  IC50: > 100 µM
[17]
  IC50: > 100 µM
[18]
  IC50: 84 µM
[19]
  IC50 at 48 h: > 100 µM
[20]
  Activity: 93%
[21]
  Activity: 87%
[22]
  Activity: 90%
[23]
  Activity: 95%
[24]
  Activity: 45%
[3]
  viability at 100 µM: 93%
[7]
  Activity: 88%
[8]
  Activity: 93%

## Nc1cccc(-c2cn(Cc3ccc(Cl)cc3)nn2)c1
[1]
  Activity: Non-Toxic
[2]
  Activity: inactive
[3]
  viability at 100 µM: 5%
[4]
  inhibition at 100 µM: > 90%
[5]
  Activity: Active
[6]
  Activity: Active
[7]
  Activity: 91%
[8]
  Activity: 140%
[9]
  Activity: 189 pg/mL
[10]
  Activity: 98%
[11]
  Activity: Active
[12]
  Activity: inactive
[13]
  Activity: Active
[14]
  Activity: inactive
[15]
  Activity: Active

## O=[N+]([O-])c1cccc(-c2nnn(Cc3ccccc3Cl)n2)c1
[1]
  Activity: Non-Toxic
[16]
  IC50: 81 µM
[17]
  IC50: > 100 µM
[18]
  IC50: > 100 µM
[19]
  IC50 at 48 h: > 100 µM
[20]
  Activity: 98%
[21]
  Activity: 89%
[22]
  Activity: 86%
[23]
  Activity: 97%
[24]
  Activity: 53%
[3]
  viability at 100 µM: 44%
[7]
  Activity: 87%
[8]
  Activity: 108%

## COc1ccc(Cn2nnc(-c3cccc(N)c3)n2)cc1
[1]
  Activity: Non-Toxic
[20]
  Activity: >100%
[21]
  Activity: 99%
[22]
  Activity: 75%
[23]
  Activity: >100%
[24]
  Activity: 75%
[3]
  viability at 100 µM: 45%
[5]
  Activity: Active
[6]
  Activity: Active
[7]
  Activity: 58%
[8]
  Activity: 100%
[15]
  Activity: Active
[25]
  inhibition at 100 µM: > 30%

## COc1cccc(Cn2nnc(-c3cccc([N+](=O)[O-])c3)n2)c1
[1]
  Activity: Non-Toxic
[20]
  Activity: 83%
[21]
  Activity: >100%
[22]
  Activity: 75%
[23]
  Activity: >100%
[24]
  Activity: 42%
[3]
  viability at 100 µM: 40%
[5]
  Activity: Active
[6]
  Activity: Active
[7]
  Activity: 77%
[8]
  Activity: 88%
[15]
  Activity: Active
